Measured values: publication PMC12222688 (Scientific Reports, 2025)

Molecular target: plasma kallikrein (pKal) (Homo sapiens, UniProt P03952)
Experiment: cell-free fluorogenic substrate enzyme activity assay with recombinant pKal
Format: biochemical
Outline: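 Human recombinant plasma kallikrein was dissolved in deionized water and used with its protein-specific fluorogenic substrate under cell-free conditions. Test compound, at concentrations up to 3000 µg/mL, was incubated with substrate solution for 30 min at 37 °C. Fluorescence was read on a microplate reader. Autofluorescence was subtracted, and relative fluorescence units were normalized to blank samples.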

Chain of plasma kallikrein (pKal) (P03952 20-390): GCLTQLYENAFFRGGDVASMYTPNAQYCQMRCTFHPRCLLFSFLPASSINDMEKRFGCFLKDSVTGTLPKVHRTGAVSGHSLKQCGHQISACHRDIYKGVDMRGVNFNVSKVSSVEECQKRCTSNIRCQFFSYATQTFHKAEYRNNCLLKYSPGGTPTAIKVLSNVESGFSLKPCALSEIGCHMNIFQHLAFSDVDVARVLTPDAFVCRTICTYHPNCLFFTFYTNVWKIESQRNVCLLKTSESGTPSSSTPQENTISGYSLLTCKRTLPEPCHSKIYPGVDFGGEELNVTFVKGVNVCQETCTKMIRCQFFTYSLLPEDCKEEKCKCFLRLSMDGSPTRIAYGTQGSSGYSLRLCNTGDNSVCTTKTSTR
Chain of plasma kallikrein (pKal) (P03952 391-638): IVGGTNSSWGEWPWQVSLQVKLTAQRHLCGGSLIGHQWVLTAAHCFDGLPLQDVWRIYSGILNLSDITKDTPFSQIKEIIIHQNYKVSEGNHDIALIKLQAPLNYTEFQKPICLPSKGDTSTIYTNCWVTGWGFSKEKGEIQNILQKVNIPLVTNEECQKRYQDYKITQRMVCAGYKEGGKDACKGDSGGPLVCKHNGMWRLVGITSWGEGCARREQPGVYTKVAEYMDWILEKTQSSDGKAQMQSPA

In the case of `C[C@@H]1O[C@@H](O[C@@H]2[C@@H](O)[C@H](OCCc3ccc(O)c(O)c3)O[C@H](CO)[C@H]2OC(=O)/C=C/c2ccc(O)c(O)c2)[C@H](O)[C@H](O)[C@H]1O` [acteoside], the IC50 is reported as 313 µM.
